Bioassay records from PubChem BioAssay.
697 NFkB inh: lowers PMA/ionomycin-induced NF-kB signal in 697 B cells | AID 435022 | actives 0.33% (n = 330,000) | inhibition, % at 4 µM | 697 B-cell NF-kB luciferase reporter, 16 h; in the data active = inhibition above about 35%
NR2E3 ag-1: human photoreceptor-specific nuclear receptor agonism; Q9Y5X4; CHO-S Gal4-NCOR/VP16-NR2E3 two-hybrid, luciferase; inhibition of corepressor binding, % at 3.98 µM; actives 0.35% (n = 360,000);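 active = inhibition above the mean of all tested compounds plus 3 SD, cut at about 70% in these data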;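 also: 0% = DMSO with NR2E3 transfected cells and 100% = cells lacking NR2E3 construct; higher means lower luciferase signal from less NR2E3 corepressor binding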
Target sequence (Q9Y5X4 whole entry, looked up, the tested form may be a part): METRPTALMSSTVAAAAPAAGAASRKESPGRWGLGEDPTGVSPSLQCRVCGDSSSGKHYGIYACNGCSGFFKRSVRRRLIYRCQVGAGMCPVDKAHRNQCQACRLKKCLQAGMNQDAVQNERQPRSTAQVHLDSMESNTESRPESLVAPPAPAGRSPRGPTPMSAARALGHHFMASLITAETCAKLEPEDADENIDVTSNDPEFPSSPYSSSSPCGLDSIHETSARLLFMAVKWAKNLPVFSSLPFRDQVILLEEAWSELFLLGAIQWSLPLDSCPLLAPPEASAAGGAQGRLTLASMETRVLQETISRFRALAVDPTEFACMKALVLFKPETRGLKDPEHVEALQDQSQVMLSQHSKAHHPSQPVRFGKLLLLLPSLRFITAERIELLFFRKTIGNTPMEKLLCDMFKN
NR2E3 ag-2: NR2E3 (human) agonism; GST-NR2E3/biotin-RetCOR TR-FRET, 1536-well; actives 0.12% (n = 320,000); Q9Y5X4; inhibition of corepressor binding, % at 4.78 µM;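 active = percent inhibition above the cutoff of mean plus 3 SD of all tested compounds, set per screening campaign, cut at about 20% in these data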;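 also: 0% = DMSO wells and 100% = biotin wells as full block of FRET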
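system = GST-tagged NR2E3 plus biotinylated RetCOR corepressor | input = 1.35 nM GST-NR2E3 | also added = 7 nM biotin-RetCOR | schedule = 5 h incubation at 4 °C | measured by = TR-FRET with europium anti-GST and streptavidin-D2, 340 nm excitation | read-out = percent loss of FRET ratio relative to control wells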
FGF22 binding: shifts melting point of recombinant human FGF22 | Q9HCT0 | recombinant FGF22 thermal shift, SYPRO orange fluorescence; percent of sucrose octasulfate shift, DMSO zero | activity (Tm shift, normalised), % at 9.99 µM | actives 1.5% (n = 340,000);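 active = mean Tm shift, scaled 0 neutral to 100 positive control, at about 1.3% or above, every replicate too, limit read from the data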
Target sequence (Q9HCT0 whole entry, looked up): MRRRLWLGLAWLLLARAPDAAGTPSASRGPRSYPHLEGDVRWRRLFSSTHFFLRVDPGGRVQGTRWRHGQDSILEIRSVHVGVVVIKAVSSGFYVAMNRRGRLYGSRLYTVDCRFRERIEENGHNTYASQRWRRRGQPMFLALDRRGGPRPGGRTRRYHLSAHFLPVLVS
miR122 inh: inhibitors of miR-122 in Huh7 cells; actives 0.3% (n = 340,000); Huh7 miR-122 Renilla luciferase sensor, 48 h; neutral wells = 0, positive control = 100; activation (reporter increase), % at 12.5 µM;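 active = mean replicate activation score at least 90 and every replicate individually at or above 90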;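 also: higher luciferase means less miR-122 activity so hits act as miR-122 inhibitors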
Jurkat NFkB inh: inhibitors of the PMA/ionomycin-induced NF-kB reporter in Jurkat cells. actives 0.53% (n = 330,000). PMA/ionomycin-induced NF-kB luciferase reporter, luminescence. inhibition, % at 4 µM; in the data active = inhibition above about 50%
The depositor's hits bear a star; / = no result given; [ ] = another dose, or the depositor's remark. A selection: hits, their analogues and other compounds. The true share with any hit is near 2.2%.

SMILES | 697 NFkB inh | NR2E3 ag-1 | NR2E3 ag-2 | FGF22 binding | miR122 inh | Jurkat NFkB inh
CCC(=O)Nc1ccc2c(c1)C(=O)N(C)C[C@@H](OC)[C@@H](C)CN(Cc1nccs1)[C@@H](C)CO2 | / | / | / | / | 0[16.7 µM] | /
Cc1ccc(N/N=C(\C#N)C(=N)N2CCOCC2)cc1 | -17 | -68 | 0 | 0 | / | -61
COc1ccccc1/C=C/C(=O)Nc1ccc2c(c1)OCCO2 | -190 | -161 | 4 | / | 20 | -29
N#CC1=C2SCN(Cc3ccccc3)CN2C(=O)CC1c1ccc2c(c1)OCO2 (configuration not stated) | 13 | -5 | -1 | / | -10 | -5
COc1ccccc1CNC(=O)C(C)Sc1ccsc1[N+](=O)[O-] (configuration not stated) | -5 | 1 | 1 | 0 | / | -6
COc1ccc(S(=O)(=O)Nc2ccc3c(c2)C(=O)N([C@H](C)CO)C[C@@H](C)[C@@H](CN(C)C(=O)CCCN(C)C)OCCCC[C@H](C)O3)cc1 | / | / | / | 0 | 4[16.7 µM] | /
CCN(Cc1ccncc1)C(=O)CCc1nnc(CCc2ccc(OC)cc2)o1 | 14 | 10 | 4 | 44* | 4 | -2
COc1ccc(-c2cc(NC(C)=O)c3ncc(-c4cccc(C(C)=O)c4)n3c2)cc1OC | / | -9 | / | 0 | 5 | /
COC(=O)C(C)Oc1ccc(-c2nccc(-c3ccc(F)cc3)n2)cc1 (configuration not stated) | -12 | -25 | -2 | 0 | 0 | -14
Cc1ccccc1S(=O)(=O)N[C@@H]1CC[C@@H](CCNS(=O)(=O)c2cccc(F)c2)O[C@@H]1CO | / | / | / | 0 | / | /
Cn1c(C(=O)N2CCN(c3ccc([N+](=O)[O-])cc3)CC2)cc2c(=O)[nH]c3ccccc3c21 | / | 12 | / | 44* | -10 | /
CN1/C(=C\C(=O)c2cccc(S(=O)(=O)N3CCCCC3)c2)C(C)(C)c2ccccc21 | 3 | 0 | 0 | 43* | 23 | -2
C[C@@H]1CN([C@H](C)CO)C(=O)c2cc(C#CC3(O)CCCC3)cnc2O[C@H]1CN(C)Cc1ccccn1 | / | / | / | 0 | -8[16.7 µM] | /
O=C(C[C@H]1CC[C@@H]2[C@H](COC[C@@H](O)CN2S(=O)(=O)c2cccc(F)c2)O1)Nc1ccccc1 | / | / | / | 1 | 2[16.7 µM] | /
Cc1cc(C)n(-c2cccc(CN(C)Cc3nc(-c4cnccn4)no3)c2)n1 | -1 | 18 | -1 | 44* | -10 | 16
COc1cccc(-c2ccc3c(c2)[C@H]2[C@H](CCN2S(=O)(=O)c2ccccc2C)[C@@H](CO)N3)c1 | / | / | / | 0 | 97*[16.7 µM] | /
Fc1ccccc1-c1cc2ccccc2cn1 | -85 | -23 | 6 | 44* | -3 | -105
CCOC(=O)c1sc(N2C(=O)C(O)=C(C(=O)c3ccco3)C2c2ccc(C)o2)nc1C (configuration not stated) | 12 | -78 | 6 | 1 | / | 11
CCN(CC)C(=O)[C@H]1CC(CC(=O)NCCc2ccccn2)C(=O)N2CCc3c([nH]c4ccccc34)[C@]12C (some centres not stated) | 0 | -27 | / | 43* | / | 4
O=C(NNS(=O)(=O)c1ccc(Br)cc1)c1sccc1-n1cccc1 | 14 | 15 | 0 | 44* | / | -1
CO[C@H]1CN(C)C(=O)c2ccc(NS(=O)(=O)CC(F)(F)F)cc2OC[C@@H](C)N(Cc2nccs2)C[C@@H]1C | / | / | / | 0 | / | /
O=C1c2cccc3c(N4CCCCC4)ccc(c23)C(=O)N1c1cccc(O)c1 | -70 | -92 | 4 | 44* | / | -21
N/C(=N\N=C\c1ccc(O)cc1)c1nonc1N | -149 | -95 | -2 | 44* | 2 | -70
CCc1ccc(NC(=O)C2CCCN(S(=O)(=O)c3cccnc3)C2)cc1 (configuration not stated) | -13 | -28 | 0 | 0 | / | 4
C=CCNc1cc(F)ccc1S(=O)(=O)NCC=C | -16 | -57 | / | 0 | 96* | /
SMILES | 697 NFkB inh | NR2E3 ag-1 | NR2E3 ag-2 | FGF22 binding | miR122 inh | Jurkat NFkB inh
Cc1nn(C)c(-c2n[nH]c(=S)n2-c2ccccc2)c1Cl | -22 | -29 | 7 | / | / | -1
COc1ccc(C)cc1S(=O)(=O)N(C)CC(=O)N1CCC(C(N)=O)CC1 | -3 | -11 | 1 | 43* | -5 | 8
Nc1ncnc2c1ncn2[C@@H]1O[C@H](CO)[C@@H](O)[C@H]1O | 13 | 20 | 0 | 0 | -3 | 1
COc1cccc(/C=N/NC(=O)c2ccccc2)c1OS(=O)(=O)c1ccccc1 | -1 | -15 | -1 | 44* | / | 11
CCC(=O)N1CC2(C1)[C@@H](c1ccccc1)[C@@H](CO)N2C(=O)c1ccccc1 | / | / | / | 0 | / | /
CCOc1ccc(N2C(=O)C3C(c4ccc(O)cc4)NC(CCSC)(C(=O)OC)C3C2=O)cc1 (configuration not stated) | 18 | 16 | 7 | 44* | / | 2
O=C(Nc1nnc(Cc2ccc(Cl)cc2)s1)C1CCCO1 (configuration not stated) | 2 | -5 | -3 | 43* | -8 | 1
N#Cc1c(-c2ccccc2)nc(SCC(=O)N(c2ccccc2)c2ccccc2)[nH]c1=O | / | -40 | 4 | 1 | -2 | /
C=CCn1c(=O)c(C(C)=O)cn(N(C)c2ncc(C(F)(F)F)cc2Cl)c1=O | 11 | 16 | 1 | 43* | / | -6
CC(/C=N/Nc1nc(C)cc(=O)[nH]1)=C\c1ccccc1 | 7 | -9 | -2 | 43* | -2 | 7
O=c1c2ccccc2cnn1-c1ccc(Br)cc1 | -167 | -121 | 6 | / | 4 | -127
COCC(=O)N1CC2(C1)[C@H](c1ccc(-c3ccc(F)cc3)cc1)[C@H](CO)N2C(=O)C1CC1 | / | / | / | 0 | / | /
COCC(=O)N(C)C[C@@H]1[C@@H](c2ccccc2)[C@H](CO)N1C(=O)Cc1ccncc1 | / | / | / | 0 | -30[16.7 µM] | /
Nc1nc(SCn2nnc3ccccc3c2=O)n[nH]1 | 12 | -24 | 5 | 43* | / | -18
C[C@@H]1CCCCO[C@H](CN(C)C)[C@H](C)CN([C@@H](C)CO)C(=O)c2cc(NC(=O)c3ccccc3)ccc2O1 | / | / | / | 0 | 11[16.7 µM] | /
COC(CNC(=O)C1CCCN(S(=O)(=O)c2c(C)noc2/C=C/c2cccs2)C1)OC (configuration not stated) | 11 | -5 | 2 | 1.4* | / | 0
Cc1ccc(-c2n[nH]c(=S)n2C)cc1 | / | -13 | / | / | 2 | /
C/C(=N\OCc1ccc(C#N)cc1)c1ccccc1 | -123 | -14 | 1 | 44* | -7 | -117
O=S(=O)(NCCOCC(F)(F)C(F)F)c1ccc2oc3ccccc3c2c1 | 3 | 39 | 1 | / | 107* | -3
CCc1ccc(CNC(=O)c2nn(C)c3c2CS(=O)(=O)c2ccccc2-3)cc1 | -7 | -6 | 0 | 68* | -7 | 6
